SMILES strings stand for the structures. Calls of active or inactive are those of the source. The calls are words filed in the database; no cut-off is given here.

The subject of one data set is PC-3. Briefly: Cytotoxicity against androgen independent human PC3 cells assessed as cell viability at 50 uM after 24 hrs by alamar blue assay. Conditions: for viability at 50 µM: PC-3, 24 h, read-out: Activity. The class given is functional.
Data set [1] is described as follows: Cytotoxicity against human PWR-1E cells assessed as cell viability at 50 uM after 24 hrs by alamar blue assay. The class given is cell-based. Conditions: read-out: Activity.
Data set [2] has as its system CWR22R. Nature of the data set: Antiproliferative activity against human 22Rv1 cells assessed effect on DHT-induced PSA expression after 2 hrs by ELISA. The class given is functional, cell-based. (ELISA stands for enzyme-linked immunosorbent assay.)
For data set [3], the target named is T1, Androgen receptor (Homo sapiens) (UniProt P10275).
T1 sequence (whole entry): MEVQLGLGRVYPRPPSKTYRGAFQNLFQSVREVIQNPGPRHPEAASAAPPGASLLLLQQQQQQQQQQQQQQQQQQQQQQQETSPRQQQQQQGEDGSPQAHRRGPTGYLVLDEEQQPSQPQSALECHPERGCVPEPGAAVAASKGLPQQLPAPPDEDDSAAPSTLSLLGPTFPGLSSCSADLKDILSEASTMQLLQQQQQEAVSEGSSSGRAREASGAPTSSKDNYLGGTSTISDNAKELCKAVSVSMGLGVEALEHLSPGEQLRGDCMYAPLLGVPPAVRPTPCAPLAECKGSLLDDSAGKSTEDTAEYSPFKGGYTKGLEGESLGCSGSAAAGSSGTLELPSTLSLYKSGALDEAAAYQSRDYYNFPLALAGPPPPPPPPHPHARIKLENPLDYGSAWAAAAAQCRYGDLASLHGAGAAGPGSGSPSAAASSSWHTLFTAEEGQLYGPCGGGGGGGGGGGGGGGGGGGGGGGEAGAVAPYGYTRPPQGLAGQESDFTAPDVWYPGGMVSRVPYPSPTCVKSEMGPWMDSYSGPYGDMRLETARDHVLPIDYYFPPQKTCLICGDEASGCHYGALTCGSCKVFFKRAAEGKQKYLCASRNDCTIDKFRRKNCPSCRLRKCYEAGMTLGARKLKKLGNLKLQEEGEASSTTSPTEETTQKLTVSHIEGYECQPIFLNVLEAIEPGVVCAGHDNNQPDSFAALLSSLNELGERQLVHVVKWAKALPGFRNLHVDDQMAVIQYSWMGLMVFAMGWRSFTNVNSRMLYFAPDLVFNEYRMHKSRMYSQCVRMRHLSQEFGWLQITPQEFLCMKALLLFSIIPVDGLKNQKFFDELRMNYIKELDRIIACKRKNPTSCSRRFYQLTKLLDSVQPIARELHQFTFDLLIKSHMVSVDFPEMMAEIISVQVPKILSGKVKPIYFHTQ
Briefly: Partial agonist activity at androgen receptor in human LNCAP cells assessed effect on CPA-induced PSA expression after 2 hrs by ELISA. In kind it is functional, cell-based.

Data set [4] deals with T1, Androgen receptor (Homo sapiens). Nature of the data set: Antagonist activity at androgen receptor in androgen dependent human LNCAP cells assessed reduction of CPA-induced PSA expression after 2 hrs by ELISA. The class given is functional, cell-based.
The test system of data set [5] is CWR22R. Nature of the data set: Antiproliferative activity against human 22Rv1 cells assessed reduction of CPA-induced PSA expression after 2 hrs by ELISA. In kind it is functional, cell-based.
Data set [6] deals with LNCaP. Nature of the data set: Antiproliferative activity against androgen dependent human LNCAP cells assessed as reduction of DHT-induced cell count after 5 days by alamar blue assay. The class given is functional, cell-based. The gist of the method: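 LNCaP cells deprived of steroids for 48 h in phenol red-free RPMI with 10% charcoal-stripped FBS, then seeded at 2 × 10^4 cells/mL. Treated 5 days with compound (10 and 20 μM) with or without 0.1 nM DHT, 0.1% DMSO final. Medium and treatments renewed every second day after PBS washes. Growth read by AlamarBlue; two experiments, n = 6.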

Data set [7] concerns the target T1, Androgen receptor (Homo sapiens). Nature of the data set: Displacement of fluormone from AR LBD after 4 hrs by fluorescence polarization assay. Conditions: concentration not given here. In general terms: Fluorescence polarisation rises when a labelled molecule tumbles more slowly, as on binding a larger partner.
The target is the same in data set [8]. Nature of the data set: Agonist activity at androgen receptor in human LNCAP cells assessed effect on CPA-induced PSA expression after 2 hrs by ELISA. The class given is functional, cell-based.
For data set [9] the target is unchanged. Nature of the data set: Antagonist activity at androgen receptor in androgen dependent human LNCAP cells assessed reduction of DHT-induced PSA expression after 2 hrs by ELISA. The class given is functional, cell-based.
The subject of data set [10] is LNCaP. Briefly: Cytotoxicity against androgen dependent human LNCAP cells assessed as cell viability at 50 uM after 24 hrs by alamar blue assay. In kind it is functional. Conditions: read-out: Activity. (In general: Alamar Blue is a resazurin reagent that responds to reducing activity.)
Data set [11] addresses T2, Progesterone receptor (Homo sapiens) (UniProt P06401).
T2 sequence (whole entry): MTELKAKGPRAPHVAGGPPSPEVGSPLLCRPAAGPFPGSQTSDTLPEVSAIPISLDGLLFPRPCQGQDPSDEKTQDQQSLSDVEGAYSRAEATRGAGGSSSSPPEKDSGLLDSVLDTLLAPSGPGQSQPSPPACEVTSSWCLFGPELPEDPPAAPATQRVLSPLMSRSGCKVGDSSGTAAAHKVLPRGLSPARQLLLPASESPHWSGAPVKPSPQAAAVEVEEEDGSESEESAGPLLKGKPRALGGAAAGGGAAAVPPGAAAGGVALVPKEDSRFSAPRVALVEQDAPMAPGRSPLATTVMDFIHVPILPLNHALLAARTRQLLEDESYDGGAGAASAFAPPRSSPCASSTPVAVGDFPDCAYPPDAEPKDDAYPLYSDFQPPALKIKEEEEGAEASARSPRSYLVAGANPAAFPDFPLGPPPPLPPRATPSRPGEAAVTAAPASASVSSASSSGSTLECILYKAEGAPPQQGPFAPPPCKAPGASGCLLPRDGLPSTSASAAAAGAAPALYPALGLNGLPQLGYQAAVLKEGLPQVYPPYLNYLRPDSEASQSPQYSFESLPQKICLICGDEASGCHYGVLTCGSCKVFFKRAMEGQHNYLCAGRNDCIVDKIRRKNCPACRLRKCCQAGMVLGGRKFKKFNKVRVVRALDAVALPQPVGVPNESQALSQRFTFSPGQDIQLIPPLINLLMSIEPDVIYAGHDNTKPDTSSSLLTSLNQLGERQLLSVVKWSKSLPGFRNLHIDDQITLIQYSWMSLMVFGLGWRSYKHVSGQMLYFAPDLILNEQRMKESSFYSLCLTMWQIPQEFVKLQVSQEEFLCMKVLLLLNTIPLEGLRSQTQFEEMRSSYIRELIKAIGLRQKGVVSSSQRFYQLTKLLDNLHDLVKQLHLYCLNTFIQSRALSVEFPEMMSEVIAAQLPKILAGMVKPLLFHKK
Nature of the data set: Antagonist activity at PR assessed as inhibition of progesterone-induced fluorescent labelled SRC1-4 recruitment at 100 uM after 2 to 4 hrs by TR-FRET assay. In kind it is functional. The gist of the method:
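TR-FRET coactivator recruitment with PR ligand-binding domain, fluorescent SRC1-4 peptide and Tb anti-GST antibody, with progesterone at its EC80. Compounds were tested from 100 to 1 μM at 1% DMSO final in coregulator buffer with 5 mM DTT. […] Two independent experiments, each in triplicate; IC50 from variable-slope fit.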

Data set [12] addresses T1, Androgen receptor (Homo sapiens). Nature of the data set: Antagonist activity at androgen receptor in androgen dependent human LNCAP cells assessed reduction of CPA-induced PSA expression at 10 uM after 2 hrs by ELISA. The class given is functional, cell-based.

Regarding `COc1cc(/C=N/NC(=O)c2cc3c(ccc4ccccc43)o2)cc(OC)c1O`, the viability at 50 µM in the data set with PC-3 and in the data set with LNCaP [10] was 80% throughout. Further, the viability at 24 h, 50 µM in [1] amounted to 80%. Also, in the data set on CWR22R [2], the result was inactive. Also, the result (in [3]; in the data set with CWR22R [5]; in data set [8]; in data set [12]) was Active. Besides, the Activity result (in data set [4]; in the data set on LNCaP [6]; in [9]) was “Dose-dependent effect” each time. Moreover, the inhibition in data set [7] amounted to 0%; in data set [11], 30%.
Regarding `CC(=O)O[C@]1(C(C)=O)CC[C@H]2[C@@H]3C=C(Cl)C4=CC(=O)[C@@H]5C[C@@H]5[C@]4(C)[C@H]3CC[C@@]21C`, the result in the data set with PC-3 was Active.
On to `O=C(N/N=C/c1cc(Br)ccc1O)c1cc2ccccc2cc1O`, for which the viability at 50 µM in the data set on PC-3 and in the data set on LNCaP [10] was 50% throughout. In addition, the viability at 24 h, 50 µM in data set [1] amounted to 50%. Also, the results for the inhibition in [7] and in data set [11] were 0% and 50%, respectively.

One may read the inhibition as how much of the control response was suppressed.

The values above are taken from ChEMBL document CHEMBL2086322, “"True" antiandrogens-selective non-ligand-binding pocket disruptors of androgen receptor-coactivator interactions: novel tools for prostate cancer” (J Med Chem, 2012).
